The text below walks through data of ChEMBL document CHEMBL2040707, “Fluorinated amino-derivatives of the sesquiterpene lactone, parthenolide, as (19)f NMR probes in deuterium-free environments” (2011).

The term GI50 denotes the concentration that inhibits growth by half. As usually defined, the TGI is the concentration giving total growth inhibition. Higher therefore signals lower sensitivity of the cells.

For the experiment, the system named is HL-60. In words: Antiproliferative activity against human HL60 cells after 72 hrs by MTT assay. It is filed as functional. The conditions noted are these: HL-60, 72 h. The method, boiled down: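 HL-60 cells from ATCC grown in phenol red-free RPMI-1640 with 10% FBS at 37 °C, 5% CO2. Seeded 5,000 cells/well, treated at ten concentrations in quadruplicate (final 0.5% DMSO; vehicle control 0.5% DMSO). After 72 h, MTT (2.5 mg/mL solution) added for 4 h, formazan dissolved in acidic isopropanol/Triton for 16 h, A570 read. GI50 set relative to a Day 0 density plate; 95% CI given.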
`C/C1=C/CC[C@@]2(C)O[C@@H]2[C@H]2OC(=O)[C@@H](CN3CCCCC3)[C@@H]2CC1`: growth was halved (GI50) at 0.84 µM, the LC50 (concentration killing 50% of cells) amounted to 10.1 µM and total growth inhibition (TGI) required 3.99 µM.

Compound `C/C1=C/CC[C@@]2(C)O[C@@H]2[C@H]2OC(=O)[C@@H](CN3CCCC(F)C3)[C@@H]2CC1` (stereo partly specified) registered a GI50 of 1.13 µM and a TGI of 12.2 µM.

`C/C1=C/CC[C@@]2(C)O[C@@H]2[C@H]2OC(=O)[C@@H](CN3CCCC(F)(F)C3)[C@@H]2CC1` registered a GI50 of 16.9 µM.

For the compound `C/C1=C/CC[C@@]2(C)O[C@@H]2[C@H]2OC(=O)[C@@H](CN3CCCC(C(F)(F)F)C3)[C@@H]2CC1` (stereo partly specified), the GI50 was determined as 1.69 µM, the LC50 (concentration killing 50% of cells) turned out to be 21.3 µM and net growth stopped (TGI) at 7.29 µM.

`C/C1=C/CC[C@@]2(C)O[C@@H]2[C@H]2OC(=O)[C@@H](CN3CCC(F)CC3)[C@@H]2CC1`: it took 1.77 µM to inhibit growth by half (GI50), the LC50 (concentration killing 50% of cells) was determined as 8.07 µM and the TGI stood at 5.7 µM.

For `C/C1=C\CC[C@@]2(C)O[C@@H]2[C@H]2OC(=O)[C@@H](CN3CCC(F)(F)CC3)[C@@H]2CC1`, it took 0.69 µM to inhibit growth by half (GI50), the LC50 (concentration killing 50% of cells) was found to be 17.7 µM and the concentration for total growth inhibition (TGI) is 5.58 µM.

Compound `C/C1=C/CC[C@@]2(C)O[C@@H]2[C@H]2OC(=O)[C@@H](CN3CCC(C(F)(F)F)CC3)[C@@H]2CC1` registered a 50% growth inhibitory concentration (GI50) of 1 µM, an LC50 (concentration killing 50% of cells) of 3.11 µM and a TGI of 2.14 µM.

In turn, `C/C1=C/CC[C@@]2(C)O[C@@H]2[C@H]2OC(=O)[C@@H](CN3CCCC3)[C@@H]2CC1` gave a GI50 of 0.75 µM, an LC50 (concentration killing 50% of cells) of 2.54 µM and a TGI of 1.74 µM.

`C/C1=C/CC[C@@]2(C)O[C@@H]2[C@H]2OC(=O)[C@@H](CN3CC[C@@H](F)C3)[C@@H]2CC1` returned a GI50 of 0.58 µM, an LC50 (concentration killing 50% of cells) of 1.66 µM and a TGI of 1.18 µM.

Regarding `C/C1=C/CC[C@@]2(C)O[C@@H]2[C@H]2OC(=O)[C@@H](CN3CC[C@H](F)C3)[C@@H]2CC1`, it took 24.7 µM to inhibit growth by half (GI50) and net growth stopped (TGI) at 46.2 µM.

In turn, `C/C1=C/CC[C@@]2(C)O[C@@H]2[C@H]2OC(=O)[C@@H](CN3CCC(F)(F)C3)[C@@H]2CC1` registered a GI50 of 8.32 µM, an LC50 (concentration killing 50% of cells) of 23.8 µM and a TGI of 18.3 µM.

`C=C1C(=O)O[C@@H]2C3O[C@]3(C)CC/C=C(\C)CC[C@@H]12` (stereo partly specified) gave a GI50 of 0.52 µM and a TGI of 1.36 µM.
